In general, IC50 refers to the concentration at which inhibition is half-maximal. As usually defined, the inhibition is the drop in the measured response relative to a control, in per cent. A lower inhibition goes with a weak effect.

Structures are written as SMILES.

Test [1] has as its target T1, Sodium channel alpha subunits; brain (Types I, II, III) (Rattus norvegicus, UniProt P04775+P04774+P08104). Kind of test: Inhibitory effect against veratridine-induced glutamate release from rat brain slices. The test is classed as functional. In short, it runs like this:
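Cross-chopped 0.2 mm slices of Chbb:Thom rat cortex or striatum preincubated 45 min at 37 °C in oxygenated Krebs–Henseleit buffer pH 7.4 with glucose, EDTA and ascorbate. Then 15 min with or without 3 μM veratridine, drug present throughout. After centrifugation, supernatant glutamate measured by HPLC with fluorimetric detection; protein by Coomassie.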

For test [2], the target named is T1, Sodium channel alpha subunits; brain (Types I, II, III). As to the kind of experiment: Displacement of [3H]BTX from sodium channel of rat cerebral cortex synaptosomes. It counts as subcellular. In short, it runs like this: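 Synaptosomal membranes from rat cerebral cortex incubated 1 h at 37 °C with 1 nmol/L [3H]BTX-B in choline Cl/HEPES-Tris buffer pH 7.4 containing glucose, KCl and MgSO4, plus scorpion venom. Nonspecific binding defined with 100 μmol/L aconitine. Stopped by vacuum filtration through glass fiber and two buffer washes.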
(In general: Loss of bound radioactivity is the signal in a displacement assay; it reports binding, not function.)

The species named for test [3] is Mus musculus. Kind of test: Ability to block convulsions in the maximal electroshock test (MES) in mice. It counts as functional. In short, it runs like this:
(§1)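 Male OF1 mice, groups of 10, given several doses sc; electroshock 20 mA/50 Hz/200 ms through eye electrodes 15 min after injection. Score is the percentage of animals free of tonic convulsions. ID50 for inhibition of tonic seizures obtained by log-probit analysis over three to four doses.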
On the technique in general: In the maximal electroshock model the usual endpoint is tonic extension of the hind limbs.

In test [4] the target is T2, Voltage-gated L-type calcium channel (Rattus norvegicus, UniProt P22002+Q02485+P27732). Kind of test: Displacement of verapamil from L-type calcium channel binding site. The test is classed as protein assay.
Test [5] addresses T2, Voltage-gated L-type calcium channel. As to the kind of experiment: Displacement of DHP from L-type calcium channel binding site. It counts as protein assay.
The target in test [6] is T1, Sodium channel alpha subunits; brain (Types I, II, III). Kind of test: Displacement of [3H]-TTX from sodium channel of rat cerebral cortex synaptosomes. The test is classed as subcellular.
The target of test [7] is T2, Voltage-gated L-type calcium channel. Kind of test: Displacement of diltiazem from L-type calcium channel binding site. The test is classed as protein assay.
The target of test [8] is T3, Sodium channel alpha subunits; brain (Types I, II, III) (Rattus norvegicus) (UniProt P04775+P04774+P08104). Kind of test: Percent inhibition of veratridine-induced glutamate release in rat brain slices at 10000 nmol/L. The test is classed as functional, tissue-based.
The species entered for test [9] is Mus musculus. Kind of test: Percent of mice that did not develop tonic convulsion in the maximal electroshock test (MES). It counts as functional. The procedure, abridged: as §1
Test [10] has as its target T3, Sodium channel alpha subunits; brain (Types I, II, III) (Rattus norvegicus). Kind of test: Percent inhibition of [3H]BTX displacement at 10000 nmol/L. It counts as protein assay.
The species named for test [11] is Mus musculus. As to the kind of experiment: Ability to block convulsions in the maximal electroshock test(MES) in mice. The test is classed as functional. Conditions: read-out: ID50 (the source's name). The procedure, abridged: as §1
The target in test [12] is T2, Voltage-gated L-type calcium channel. Kind of test: Displacement of dihydropyridine (DHP) from the L-type calcium channel binding site. It counts as protein assay.
Setting [13] is: read-out: ID50 (the source's name).

T3 sequence (P04775 whole entry, looked up, other chains not shown): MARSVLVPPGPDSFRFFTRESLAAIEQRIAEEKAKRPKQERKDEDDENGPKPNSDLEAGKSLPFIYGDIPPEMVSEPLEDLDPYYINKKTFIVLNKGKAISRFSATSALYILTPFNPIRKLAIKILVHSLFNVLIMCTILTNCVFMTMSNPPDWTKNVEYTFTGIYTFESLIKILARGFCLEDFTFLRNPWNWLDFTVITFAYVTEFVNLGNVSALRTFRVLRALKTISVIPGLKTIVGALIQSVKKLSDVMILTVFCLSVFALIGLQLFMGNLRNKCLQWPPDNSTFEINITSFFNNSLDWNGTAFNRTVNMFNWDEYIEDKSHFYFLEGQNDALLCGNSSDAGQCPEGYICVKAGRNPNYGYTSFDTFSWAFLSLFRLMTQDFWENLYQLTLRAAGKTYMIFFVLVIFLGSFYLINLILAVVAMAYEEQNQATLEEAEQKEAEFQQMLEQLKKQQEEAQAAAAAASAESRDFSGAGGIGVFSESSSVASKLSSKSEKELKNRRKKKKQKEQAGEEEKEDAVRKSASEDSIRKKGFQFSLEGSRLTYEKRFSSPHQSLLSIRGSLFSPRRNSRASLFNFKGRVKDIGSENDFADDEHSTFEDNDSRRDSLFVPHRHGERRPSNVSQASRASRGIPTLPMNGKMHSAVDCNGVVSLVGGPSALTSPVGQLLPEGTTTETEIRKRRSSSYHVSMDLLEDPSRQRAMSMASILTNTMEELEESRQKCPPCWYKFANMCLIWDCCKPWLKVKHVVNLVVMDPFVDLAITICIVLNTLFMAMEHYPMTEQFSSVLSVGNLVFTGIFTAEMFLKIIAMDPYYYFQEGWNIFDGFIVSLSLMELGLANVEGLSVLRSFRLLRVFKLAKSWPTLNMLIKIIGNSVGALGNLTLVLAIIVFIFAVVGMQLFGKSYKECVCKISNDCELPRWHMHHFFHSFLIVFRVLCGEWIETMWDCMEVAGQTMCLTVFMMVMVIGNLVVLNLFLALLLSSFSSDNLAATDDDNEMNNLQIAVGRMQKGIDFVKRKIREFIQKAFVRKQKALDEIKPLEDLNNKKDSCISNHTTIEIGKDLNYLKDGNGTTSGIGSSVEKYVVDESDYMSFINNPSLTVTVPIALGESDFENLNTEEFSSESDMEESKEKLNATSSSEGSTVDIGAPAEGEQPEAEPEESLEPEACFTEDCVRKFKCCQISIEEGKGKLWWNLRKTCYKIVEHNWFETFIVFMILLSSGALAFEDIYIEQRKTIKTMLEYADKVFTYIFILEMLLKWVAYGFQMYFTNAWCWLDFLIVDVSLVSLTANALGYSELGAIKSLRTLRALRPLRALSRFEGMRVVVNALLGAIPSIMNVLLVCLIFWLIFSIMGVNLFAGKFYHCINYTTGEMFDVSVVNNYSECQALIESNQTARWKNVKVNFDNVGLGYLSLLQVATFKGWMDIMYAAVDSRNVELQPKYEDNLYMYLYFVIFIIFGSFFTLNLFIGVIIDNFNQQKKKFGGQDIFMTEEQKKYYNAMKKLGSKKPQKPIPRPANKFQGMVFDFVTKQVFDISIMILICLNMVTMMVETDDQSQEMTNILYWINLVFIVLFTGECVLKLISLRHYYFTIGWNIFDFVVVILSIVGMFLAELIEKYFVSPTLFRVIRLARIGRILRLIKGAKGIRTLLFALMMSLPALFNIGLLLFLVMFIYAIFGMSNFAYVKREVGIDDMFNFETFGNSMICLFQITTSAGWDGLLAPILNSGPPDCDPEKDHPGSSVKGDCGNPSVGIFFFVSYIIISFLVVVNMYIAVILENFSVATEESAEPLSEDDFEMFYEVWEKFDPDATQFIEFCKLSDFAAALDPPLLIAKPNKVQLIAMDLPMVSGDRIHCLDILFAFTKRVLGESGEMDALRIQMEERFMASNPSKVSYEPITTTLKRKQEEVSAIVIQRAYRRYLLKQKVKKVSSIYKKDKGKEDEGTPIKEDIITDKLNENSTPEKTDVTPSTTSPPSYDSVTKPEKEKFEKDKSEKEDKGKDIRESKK
T3 sequence (P08104 whole entry, looked up, other chains not shown): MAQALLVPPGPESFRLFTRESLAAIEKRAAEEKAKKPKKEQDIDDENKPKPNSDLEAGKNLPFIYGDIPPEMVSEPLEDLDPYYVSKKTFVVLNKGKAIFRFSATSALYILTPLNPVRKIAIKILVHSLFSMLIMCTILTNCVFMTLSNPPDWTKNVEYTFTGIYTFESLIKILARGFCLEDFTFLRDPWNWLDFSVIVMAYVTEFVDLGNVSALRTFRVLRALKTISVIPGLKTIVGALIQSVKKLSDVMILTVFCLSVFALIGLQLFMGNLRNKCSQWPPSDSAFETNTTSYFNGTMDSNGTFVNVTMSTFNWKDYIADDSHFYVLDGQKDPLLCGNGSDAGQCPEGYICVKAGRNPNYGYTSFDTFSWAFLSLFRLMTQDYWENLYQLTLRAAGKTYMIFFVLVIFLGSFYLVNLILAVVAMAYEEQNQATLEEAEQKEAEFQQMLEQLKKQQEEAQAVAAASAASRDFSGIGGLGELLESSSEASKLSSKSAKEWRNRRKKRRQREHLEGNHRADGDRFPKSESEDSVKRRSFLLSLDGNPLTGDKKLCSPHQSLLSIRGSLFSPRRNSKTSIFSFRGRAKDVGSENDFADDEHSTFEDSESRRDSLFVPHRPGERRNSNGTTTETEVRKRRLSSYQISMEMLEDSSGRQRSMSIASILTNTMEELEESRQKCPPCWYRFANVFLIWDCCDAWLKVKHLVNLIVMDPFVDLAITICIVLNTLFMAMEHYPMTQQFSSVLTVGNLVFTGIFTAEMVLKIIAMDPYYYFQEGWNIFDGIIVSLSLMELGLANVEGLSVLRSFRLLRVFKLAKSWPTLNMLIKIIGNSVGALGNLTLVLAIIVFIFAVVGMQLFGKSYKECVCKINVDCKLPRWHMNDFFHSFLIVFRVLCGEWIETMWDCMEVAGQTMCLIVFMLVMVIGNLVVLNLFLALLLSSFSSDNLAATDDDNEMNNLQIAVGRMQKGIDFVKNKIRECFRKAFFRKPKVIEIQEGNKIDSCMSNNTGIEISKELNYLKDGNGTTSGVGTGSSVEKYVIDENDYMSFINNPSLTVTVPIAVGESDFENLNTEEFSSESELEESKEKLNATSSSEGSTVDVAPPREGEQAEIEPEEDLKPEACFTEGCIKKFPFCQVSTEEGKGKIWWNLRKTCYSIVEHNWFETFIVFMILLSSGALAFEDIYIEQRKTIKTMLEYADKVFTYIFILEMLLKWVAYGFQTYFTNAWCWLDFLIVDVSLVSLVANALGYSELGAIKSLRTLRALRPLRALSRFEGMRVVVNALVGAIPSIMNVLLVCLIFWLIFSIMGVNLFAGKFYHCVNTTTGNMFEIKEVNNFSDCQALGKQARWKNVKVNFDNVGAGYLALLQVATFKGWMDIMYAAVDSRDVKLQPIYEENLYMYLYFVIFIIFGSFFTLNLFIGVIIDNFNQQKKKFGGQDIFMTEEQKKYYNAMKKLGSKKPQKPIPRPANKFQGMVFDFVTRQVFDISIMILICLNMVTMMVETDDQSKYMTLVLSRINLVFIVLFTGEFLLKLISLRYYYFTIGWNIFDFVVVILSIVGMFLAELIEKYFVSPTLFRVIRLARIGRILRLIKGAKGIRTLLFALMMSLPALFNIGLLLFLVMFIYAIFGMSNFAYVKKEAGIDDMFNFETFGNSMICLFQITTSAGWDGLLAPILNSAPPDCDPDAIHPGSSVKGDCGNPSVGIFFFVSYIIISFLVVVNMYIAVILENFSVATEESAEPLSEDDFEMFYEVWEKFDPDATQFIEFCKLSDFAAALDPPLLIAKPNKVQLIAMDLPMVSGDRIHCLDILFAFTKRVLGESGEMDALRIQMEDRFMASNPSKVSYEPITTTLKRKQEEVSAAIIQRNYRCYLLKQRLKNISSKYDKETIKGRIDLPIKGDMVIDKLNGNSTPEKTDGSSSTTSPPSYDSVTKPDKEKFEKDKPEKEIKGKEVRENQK

Consider `C[C@H](CN1CCC2(C)c3ccc(O)cc3C[C@H]1C2(C)C)Oc1ccccc1`, for which the IC50 in [1] was 6340 nmol/L. The same molecule had a Ki in test [2] of 864 nM.

As for `CC1[C@H]2Cc3c(O)cccc3C1(C)CCN2C[C@H](C)OCc1ccccc1` (stereo partly specified), the ED50 in test [3] (setting [13]) stood at 2.4 mg/kg. The same molecule showed an IC50 in [1] of 134 nmol/L. Besides, the Ki in test [2] was found to be 54 nM.

Regarding `C[C@H](CN1CCC2(C)c3cccc(O)c3C[C@@H]1C2(C)C)OCc1ccccc1`, in test [3] (setting [13]), the ED50 stood at 9.4 mg/kg. The same molecule came in with an IC50 in test [1] of 922 nmol/L. The Ki was 500 nM l-1 in [4]; over 10000 nM l-1 in [5]; 114 nM in test [2]; over 10000 nM l-1 in test [6]; 391 nM l-1 in test [7].

Take `COC(C)CN1CCC2(C)c3cc(O)ccc3C[C@@H]1C2(C)C` (stereo partly specified): in [3], the ED50 was found to be 0.1 mg/kg. Further, the IC50 in [1] was over 10000 nmol/L. The same molecule gave an inhibition in [8] of 29%. For the same molecule, the Ki in test [2] was 6010 nM.

In the case of `COc1ccc2c(c1)[C@]13CCCC[C@@H]1[C@H](C2)N(C)CC3` [DEXTROMETHORPHAN], the IC50 in [1] is over 10000 nmol/L. In addition, the inhibition in test [8] was 5%. The molecule further had a Ki in test [2] of 4800 nM.

On to `C[C@H](CN1CCC2(C)c3ccc(O)cc3C[C@H]1C2(C)C)OCc1ccccc1`, for which the Mice in test [9] came out at 30%. Also, in test [3] (setting [13]), the ED50 was over 100 mg/kg. Also, the IC50 in test [1] worked out at 2676 nmol/L. Also, in test [2], the Ki came out at 1230 nM.

For the molecule `CO[C@@H](C)CN1CCC2(C)c3cccc(O)c3C[C@H]1C2(C)C`, the IC50 in [1] is over 10000 nmol/L. Moreover, the figures for the inhibition in test [8] and in [10] were 25% and 52%, respectively. Moreover, the Ki in [2] stood at 10000 nM.

With `C[C@H](CN1CCC2(C)c3ccc(O)cc3C[C@@H]1C2(C)C)OCc1ccccc1`, in test [3] (setting [13]), the ED50 stood at 35.3 mg/kg. In test [1], this molecule returned an IC50 of 3177 nmol/L. The Ki in [2] is 382 nM.

As for `CO[C@H](C)CN1CCC2(C)c3cccc(O)c3C[C@@H]1C2(C)C`, the ED50 in [3] is 0.8 mg/kg. Further, the IC50 in test [1] came out at 4153 nmol/L. In test [2], the Ki came out at 3310 nM.

The molecule `CN(c1nc2ccccc2s1)C1CCN(C[C@H](O)COc2ccc(F)c(F)c2)CC1` [LUBELUZOLE] yielded a Ki in test [2] of 203 nM.

Turning to `C[C@H](CN1CCC2(C)c3cccc(O)c3C[C@@H]1C2(C)C)OCC1CCCCC1`, in [9], the Mice was determined as 0%. Besides, the ED50 in test [11] is over 30 mg/kg. In addition, the IC50 in test [1] came out at 1481 nmol/L. This molecule displayed a Ki in test [2] of 241 nM.

As to `C[C@H](CN1CCC2(C)c3ccc(O)cc3C[C@@H]1C2(C)C)Oc1ccccc1`, the IC50 in test [1] is 6024 nmol/L. Besides, the Ki in [2] was found to be 662 nM.

Consider `C[C@@H](CN1CCC2(C)c3ccc(O)cc3C[C@@H]1C2(C)C)Oc1ccccc1`, for which the Animals in [9] is reported as 0%. The ED50 in test [3] (setting [13]) is over 30 mg/kg. Further, the IC50 in [1] came out at 5799 nmol/L. This molecule also showed a Ki in test [2] of 149 nM.

Turning to `C[C@H](CN1CCC2(C)c3cccc(O)c3C[C@H]1C2(C)C)OCc1ccccc1`, the Mice in test [9] came to 40%. For the same molecule, the ED50 in [3] (setting [13]) was over 100 mg/kg. The same molecule gave an IC50 in [1] of 3772 nmol/L. For the same molecule, in [2], the Ki was 1490 nM.

Turning to `CC(CN1CCC2(C)C[C@@H]1Cc1c(O)cccc12)OCc1ccccc1` (stereo partly specified), the ED50 in test [3] (setting [13]) was determined as 2.2 mg/kg. The IC50 in [1] stood at 255 nmol/L. In addition, the Ki in test [2] was 47 nM.

Regarding `C[C@@H](CN1CCC2(C)c3cccc(O)c3C[C@@H]1C2(C)C)OCc1ccccc1`, in [3] (setting [13]), the ED50 was determined as 6.1 mg/kg. The IC50 in test [1] is 322 nmol/L. The Ki in test [4] is 449 nM l-1; in test [5] it was over 10000 nM l-1; in [2] it was 43 nM; in test [6] it was over 10000 nM l-1; in test [7], 660 nM l-1.

`C[C@@H](CN1CCC2(C)c3cccc(O)c3C[C@@H]1C2(C)C)OCC1CCCCC1` registered a Mice in test [9] of 0%. In test [3] (setting [13]), the ED50 was over 30 mg/kg. Further, the IC50 in test [1] came out at 975 nmol/L. In test [2], the Ki came out at 208 nM.

`CO[C@@H](C)CN1CCC2(C)c3ccccc3C[C@@H]1C2(C)C`: the IC50 in test [1] is recorded as ~ 10000 nmol/l. Besides, in [8], the inhibition is 52%. In test [2], this molecule displayed a Ki of 4700 nM.

`COC(C)CN1CCC2(C)c3c(O)cccc3C[C@@H]1C2(C)C` (stereo partly specified): the IC50 in test [1] is over 10000 nmol/L. For the same molecule, the inhibition in test [8] came out at 23%. Besides, the Ki in [2] stood at 8990 nM.

For the molecule `C[C@@H](CN1CCC2(C)c3cccc(O)c3C[C@H]1C2(C)C)OCc1ccccc1`, the Mice in [9] turned out to be 40%. In test [3] (setting [13]), the ED50 was over 100 mg/kg. This molecule came in with an IC50 in test [1] of 1289 nmol/L. The Ki in test [2] came out at 1330 nM.

For the molecule `C[C@@H](CN1CCC2(C)c3ccc(O)cc3C[C@@H]1C2(C)C)OCc1ccccc1`, the ED50 in test [3] (setting [13]) was found to be 10.1 mg/kg. Besides, the IC50 in [1] was 2300 nmol/L. In addition, the Ki in test [2] was 312 nM.

On to `CC1[C@H]2Cc3c(O)cccc3C1(C)CCN2C[C@@H](C)OCc1ccccc1` (stereo partly specified), for which the ED50 in test [3] (setting [13]) stood at 3.1 mg/kg. The IC50 in test [1] stood at 452 nmol/L. Also, the Ki in [2] amounted to 153 nM.

In [9], `C[C@@H](CN1CCC2(C)c3ccc(O)cc3C[C@H]1C2(C)C)Oc1ccccc1` showed an Animals of 0%. For the same molecule, in test [3] (setting [13]), the ED50 was over 100 mg/kg. The molecule further returned an IC50 in test [1] of 6464 nmol/L. The molecule further came in with a Ki in test [2] of 1530 nM.

Turning to `Cc1cccc(C)c1OCC(C)N` (stereo unspecified) [MEXILETINE], in test [1], the IC50 was 47000 nmol/L. The Ki in [2] is 22700 nM.

In the case of `CC12CCN(CCc3ccccc3)[C@@H](Cc3cc(O)ccc31)C2(C)C`, the IC50 in test [1] turned out to be 5029 nmol/L. In test [2], this molecule registered a Ki of 1290 nM.

Turning to `CO[C@H](C)CN1CCC2(C)c3cccc(O)c3C[C@H]1C2(C)C`, the IC50 in test [1] was over 10000 nmol/L. The values for the inhibition in test [8] and in [10] were 42% and 48%, respectively. For the same molecule, in [2], the Ki stood at 10000 nM.

In turn, `Cc1ccc(-c2nc(CN3CCN(C(c4ccccc4)c4ccccc4)CC3)c(C)[nH]2)cc1` [LIFARIZINE] showed an IC50 in test [1] of 494 nmol/L. For the same molecule, the Ki in test [2] stood at 259 nM.

In [3], `CO[C@@H](C)CN1CCC2(C)c3cccc(O)c3C[C@@H]1C2(C)C` displayed an ED50 of 1 mg/kg. The IC50 in test [1] is 3190 nmol/L. Besides, the Ki in test [2] was determined as 783 nM.

`C[C@@H](CN1CCC2(C)c3ccc(O)cc3C[C@H]1C2(C)C)OCc1ccccc1` gave a Mice in test [9] of 30%. For the same molecule, the ED50 in test [3] (setting [13]) is over 100 mg/kg. In addition, in [1], the IC50 came to 4516 nmol/L. Moreover, the Ki in [2] is 1870 nM.

`CC12CCN(CCOCc3ccccc3)[C@H](Cc3c(O)cccc31)C2(C)C`: the ED50 in [3] (setting [13]) stood at 2.1 mg/kg. For the same molecule, in test [1], the IC50 is 379 nmol/L. Further, the Ki is over 10000 nM l-1 in [12]; 60 nM l-1 in [4]; 20 nM in [2]; over 10000 nM l-1 in test [6]; 217 nM l-1 in test [7].

As for `COC(C)CN1CCC2(C)c3ccc(O)cc3C[C@@H]1C2(C)C` (stereo partly specified), the ED50 in [3] was determined as 0.7 mg/kg. The IC50 in test [1] is over 10000 nmol/L. The inhibition in [8] amounted to 21%; in [10], 45%. In [2], this molecule registered a Ki of over 10000 nM.
